Results pooled from the literature.
Protocols differ between the studies behind these lines.
Target: Interleukin-1 receptor-associated kinase 4 (IRAK4, Homo sapiens, UniProt Q9NWZ3)

Compound	test	conditions	measurement	result
CNC(=O)c1ccc(Nc2ncc(C(F)(F)F)c(NCc3nccnc3N(C)S(C)(=O)=O)n2)cc1	cell-free assay, competition with immobilised ligand	0.1 µM	remaining binding	92%
O=C1Nc2ccc(Cl)cc2C1=Cc1cc(Cl)c(O)c(Cl)c1	cell-free assay	0.5 µM	remaining signal	101%
Nc1cnc(N2CCc3cc(S(=O)(=O)Nc4c(F)cc(Cl)cc4F)cc(N4CCCC4=O)c32)nc1	cell-free assay, competition with immobilised ligand	1 µM	remaining binding	100%
CSc1nc(C)c(-c2ccnc(Nc3ccc(N4CCOCC4)cc3)c2)[nH]1	enzyme activity, inhibitor	10 µM	inhibition	45.8%
CNC(=O)c1cc(Oc2ccc(NC(=O)Nc3ccc(Cl)c(C(F)(F)F)c3)cc2)ccn1	cell-free assay	0.5 µM	remaining signal	99.6%
N#Cc1ccc(Nc2ccc3[nH]c(=O)[nH]c3c2)c(Cl)c1	cell-free assay, competition with immobilised ligand	1 µM	remaining binding	100%
CC(C)(O)[C@H]1CC[C@H](Nc2ccc3ncc(-c4cccc(C(F)(F)F)c4)n3n2)CC1	enzyme activity, inhibitor	1 µM	remaining activity	64.2%
CC1=C(C#N)C(c2ccc3c(c2)c(NC(=O)c2ccccc2C)nn3C)C(C#N)=C(C)N1	cell-free assay, competition with immobilised ligand	1 µM	remaining binding	7.5%
Oc1cccc(-c2nc(N3CCOCC3)c3oc4ncccc4c3n2)c1	cell-free assay	0.5 µM	remaining signal	104%
CCC(=O)N[C@H]1CC[C@@H](C(=O)N(C)c2ccc(-c3nc4ccccc4o3)cc2)C1	cell-free assay, competition with immobilised ligand	1 µM	remaining binding	87%
Cc1cnc(NC2CCOCC2)nc1-n1cnc(C(=O)NC(CN)c2cc(F)cc(Cl)c2)c1 (stereo not shown)	enzyme activity, inhibitor, radiometric	1 µM	remaining activity	104%
Cc1sc(C(=O)NC2COC2)cc1-n1cc(NC(=O)Nc2c(F)cccc2Cl)cn1	enzyme activity, inhibitor	10 µM	remaining activity	103%
Cc1nccc(COC(=O)N2C[C@@H]3[C@@H](CNC(=O)c4ccc5[nH]nnc5c4)[C@@H]3C2)n1	cell-free assay, competition with immobilised ligand	1 µM	remaining binding	87%
O=C(Nc1cnn(-c2csc(C(=O)NC3COC3)c2)c1)Nc1ccccc1Cl	enzyme activity, inhibitor	5 µM	remaining activity	92.1%
CN(C)C1CCN(CC#Cc2nn(C3CCCC3)c3nc(NCc4ccccc4)ncc23)C1 (stereo not shown)	enzyme activity, inhibitor, FRET	0.1 µM	inhibition	0%
FC(F)(F)Oc1cccc(-c2cnc3ccc(-c4ccncc4)nn23)c1	enzyme activity, inhibitor, radiometric	1 µM	activity vs control	12%

Compound	test	conditions	measurement	result
Cc1ccc(C(=O)Nc2ccc(CN3CCN(C)CC3)c(C(F)(F)F)c2)cc1C#Cc1cnc2cccnn12	enzyme activity, inhibitor	23.5 nM	remaining activity	91%
CNc1cccc2cc(C(=O)Nc3ccc(C(=O)O)cc3)c(=O)[nH]c12	enzyme activity, inhibitor	10 µM	inhibition	7.7%
FC(F)c1nc2ccccc2n1-c1nc(N2CCOCC2)nc(N2CCOCC2)n1	enzyme activity, inhibitor	10 µM	remaining activity	102%
C[C@H](c1cccc(C#N)c1)n1cc(Cl)cc(C(N)=O)c1=N	cell-free assay, competition with immobilised ligand	1 µM	remaining binding	82%
Cc1ccc(C(=O)NCc2ccsc2)cc1C#Cc1cn(C(C)C)c2ncnc(N)c12	enzyme activity, inhibitor	1 µM	activity vs control	88%
COc1ccc(COc2ccc(Cc3cnc(N)nc3N)cc2OC)cc1	cell-free assay	0.5 µM	remaining signal	110%
CN1CC(Oc2cnc(C#N)cc2-c2ccn3nc(NC(=O)C4CC4)cc3c2)C1	enzyme activity, inhibitor	1 µM	inhibition	1%
Oc1cccc(-c2nc(N3CCOCC3)c3oc4ncccc4c3n2)c1	enzyme activity, inhibitor	10 µM	remaining activity	119%
O=C(CSc1nc2nccnc2c(=O)n1CCc1ccccc1)Nc1nccs1	enzyme activity, inhibitor	10 µM	inhibition	10%
CC(C)(C)c1nc(-c2cccc(NS(=O)(=O)c3c(F)cccc3F)c2F)c(-c2ccnc(N)n2)s1	enzyme activity, inhibitor, radiometric	1 µM	remaining activity	103%
CC(=O)Nc1c(C(C)=O)c(=O)n(C)c2nc(-c3ccc(Cl)cc3Cl)c(-c3ccc(Cl)cc3)cc12	cell-free assay, competition with immobilised ligand	1 µM	remaining binding	100%
Cc1cc(NC(=O)c2cccc3cc(-c4cccc5[nH]nc(N)c45)ccc23)ccc1F	enzyme activity, inhibitor	0.1 µM	activity vs control	99%
COc1cc2ncnc(Nc3ccc(Oc4ccccc4)cc3C)c2cc1OC	enzyme activity, inhibitor	1 µM	inhibition	0%
CCN(CC)CCNC(=O)c1c(C)[nH]c(/C=C2\C(=O)Nc3ccc(F)cc32)c1C	enzyme activity, inhibitor	0.3 µM	inhibition	28%
C=CC(=O)Nc1cc(Nc2nccc(Nc3cc(Cl)c(F)cc3C(C)(C)O)n2)c(OC)cc1N1CC[C@@H](N(C)C)C1	enzyme activity, inhibitor	1 µM	inhibition	24%
